From ChEMBL document CHEMBL4038284, “Synthesis of novel quinoline-based 4,5-dihydro-1H-pyrazoles as potential anticancer, antifungal, antibacterial and antiprotozoal agents” (Eur J Med Chem, 2017)
Activity calls are given as the source filed them. The calls are words filed in the database; no cut-off is given here.

How the values were obtained:
[1] = tested on: UO-31; experiment: Growth inhibition of human UO31 cells at 10 uM incubated for 48 hrs by sulforhodamine B assay; format: functional, cell-based
In short: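 NCI-60 single-dose screen at 10 µM for 48 h. Cells were grown in RPMI-1640 with 5% FBS and 2 mM L-glutamine and preincubated 24 h before compound. Time-zero plates were TCA-fixed at compound addition. After exposure, cells were TCA-fixed, stained with SRB and read at 515 nm. Percentage growth was calculated against time-zero and untreated-control absorbances.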

[2] = tested on: Cryptococcus neoformans; experiment: Growth inhibition of Cryptococcus neoformans ATCC 32264 at 7.8 ug/ml incubated for 48 hrs under dark condition by broth microdilution method relative to control; format: functional; conditions: ATCC 32264, 48 h, read-out: GI
In short: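 CLSI M27-A3 broth microdilution in RPMI-1640, DMSO ≤1%. Inoculum 1-5 × 10^3 CFU/mL. Incubated 48 h at 30 °C, dark. % inhibition = 100 − (OD405 test − sterility control)/(OD405 growth control − sterility control), with growth and sterility control wells. Triplicate.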

Row | SMILES | growth inhibition (GI) [1] | inhibition of growth at 7.8 µg/mL [2]
1 | Clc1ccc(C2=NN(c3ccccc3)C(c3cccc(Nc4ccnc5cc(Cl)ccc45)c3)C2)cc1 (centres undefined) | inactive | 0%
2 | COc1cc(C2=NN(c3ccc(Cl)cc3)C(c3cccc(Nc4ccnc5cc(Cl)ccc45)c3)C2)cc(OC)c1OC (centres undefined) | inactive | 10.4%
3 | Clc1ccc(C2=NN(c3ccc(Cl)cc3)C(c3cccc(Nc4ccnc5cc(Cl)ccc45)c3)C2)cc1 (centres undefined) | inactive | 18.4%
4 | O=Cc1cccc(Nc2ccnc3cc(Cl)ccc23)c1 | – | 5.93%
5 | Clc1ccc(C2=NN(c3cc(Cl)cc(Cl)c3)C(c3cccc(Nc4ccnc5cc(Cl)ccc45)c3)C2)cc1 (centres undefined) | inactive | 0%
